Experimental findings from ChEMBL document CHEMBL1155985, “Water-soluble phosphate prodrugs of pleuromutilin analogues with potent in vivo antibacterial activity against Gram-positive pathogens” (Bioorg Med Chem Lett, 2009) are described below.

Values after ≈ are worked out from the molar mass of the structure shown.

For data set [1], the system named is Staphylococcus aureus. Kind of data set: Antibacterial activity against methicillin-susceptible Staphylococcus aureus by agar dilution method. The format is functional. Put shortly: (§1)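 MICs by agar dilution following NCCLS guidance against resistant and susceptible Gram-positive strains; retapamulin and linezolid run as positive controls.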
Data set [2] deals with Staphylococcus aureus. Nature of the data set: Antibacterial activity against methicillin-resistant Staphylococcus aureus by agar dilution method. The format is functional. Summed up: as §1
Data set [3] relates to Staphylococcus epidermidis. Kind of data set: Antibacterial activity against methicillin-susceptible Staphylococcus epidermidis by agar dilution method. The format is functional. Put shortly:
as §1

Data set [4] concerns Staphylococcus epidermidis. Kind of data set: Antibacterial activity against methicillin-resistant Staphylococcus epidermidis by agar dilution method. The format is functional. Summed up:
as §1

Data set [5] relates to Streptococcus pneumoniae. Nature of the data set: Antibacterial activity against Streptococcus pneumoniae by agar dilution method. Format: functional. Summed up:
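MIC was measured by agar dilution following NCCLS guidelines, with retapamulin and linezolid as positive controls.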

Data set [6] can be described thus: Aqueous solubility of the compound. The format is physicochemical.
The nature of data set [7]: Stability in buffer at pH 7.4 assessed as remaining compound at 10 mg/ml after 8 hrs. The format is physicochemical. Particulars: read-out: Activity. Summed up:
(§2)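 Compounds at 10 mg/mL in pH 7.4 buffer were kept at room temperature. Percent parent remaining was measured by UV/HPLC at 8 h and at 14 days.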

The nature of data set [8]: Stability in buffer at pH 7.4 assessed as remaining compound at 10 mg/ml after 14 days. Particulars: read-out: Activity. Format: physicochemical. Summed up:
as §2

For data set [9], the system named is Rattus norvegicus. Kind of data set: AUC (0 to infinity) in Sprague-Dawley rat assessed as parent drug level at 100 mg/kg, iv. Format: ADME, organism-based, Plasma. On the set-up: dose 100 mg/kg, route intravenous, time infinity. Particulars: in vivo. Put shortly: (§3)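 Male Sprague-Dawley rats (n = 3) were dosed iv with the phosphate prodrug at 10, 30 or 100 mg/kg. Plasma levels of the parent drug were measured over time. Tmax, Cmax, AUC and elimination half-life were then derived from these levels.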

The subject of data set [10] is Rattus norvegicus. Nature of the data set: Half life in Sprague-Dawley rat assessed as parent drug level at 100 mg/kg, iv. Format: ADME, organism-based. On the set-up: dose 100 mg/kg, route intravenous. Particulars: in vivo. Summed up: as §3
Data set [11] has as its system Staphylococcus aureus. Kind of data set: Antibacterial activity against methicillin-susceptible Staphylococcus aureus 232-51 infected in mouse dosed 1 hr and 4 hr after infection, iv. Format: functional. The note with it: 232-51, iv. Put shortly: (§4)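 Lethal systemic S. aureus infection in mice, inoculated intraperitoneally; test agent given iv twice, at 1 h and 4 h post-infection. ED50 taken as the dose giving 50% mouse survival, reported with 95% confidence ranges.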

Data set [12] has as its system Staphylococcus aureus. Nature of the data set: Antibacterial activity against methicillin-resistant Staphylococcus aureus 236-29 infected in mouse dosed 1 hr and 4 hr after infection, iv. Format: functional. Particulars: 236-29, iv. Summed up:
as §4

A short description of data set [13]: Toxicity against iv dosed ICR mouse. Format: organism-based. The note with it: in vivo. Put shortly: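 Acute toxicity after iv administration in SPF-level ICR mice (n = 50); LD50 determined.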
In data set [14] the test system is Rattus norvegicus. Nature of the data set: Tmax in Sprague-Dawley rat assessed as parent drug level at 10 mg/kg, iv. The note with it: in vivo. Format: ADME, organism-based. On the set-up: dose 10 mg/kg, route intravenous. Put shortly:
as §3

For data set [15], the system named is Rattus norvegicus. Kind of data set: Cmax in Sprague-Dawley rat assessed as parent drug level at 10 mg/kg, iv. Format: ADME, organism-based. On the set-up: dose 10 mg/kg, route intravenous. The note with it: in vivo. Summed up:
as §3

In data set [16] the test system is Rattus norvegicus. Kind of data set: AUC (0 to infinity) in Sprague-Dawley rat assessed as parent drug level at 10 mg/kg, iv. The note with it: in vivo. The format is ADME, organism-based, Plasma. On the set-up: dose 10 mg/kg, route intravenous, time infinity. Summed up: as §3
Data set [17] has as its system Rattus norvegicus. Nature of the data set: Half life in Sprague-Dawley rat assessed as parent drug level at 10 mg/kg, iv. Format: ADME, organism-based. On the set-up: dose 10 mg/kg, route intravenous. The note with it: in vivo. Summed up: as §3
The subject of data set [18] is Rattus norvegicus. Nature of the data set: Tmax in Sprague-Dawley rat assessed as parent drug level at 30 mg/kg, iv. Format: ADME, organism-based. On the set-up: dose 30 mg/kg, route intravenous. The note with it: in vivo. Put shortly:
as §3

The test system of data set [19] is Rattus norvegicus. Kind of data set: Cmax in Sprague-Dawley rat assessed as parent drug level at 30 mg/kg, iv. Format: ADME, organism-based. On the set-up: dose 30 mg/kg, route intravenous. Particulars: in vivo. Put shortly: as §3
Data set [20] has as its system Rattus norvegicus. Kind of data set: AUC (0 to infinity) in Sprague-Dawley rat assessed as parent drug level at 30 mg/kg, iv. The format is ADME, organism-based, Plasma. On the set-up: time infinity, dose 30 mg/kg, route intravenous. Particulars: in vivo. Put shortly: as §3
The test system of data set [21] is Rattus norvegicus. Nature of the data set: Half life in Sprague-Dawley rat assessed as parent drug level at 30 mg/kg, iv. Format: ADME, organism-based. On the set-up: dose 30 mg/kg, route intravenous. Particulars: in vivo. Summed up: as §3
The test system of data set [22] is Rattus norvegicus. Kind of data set: Tmax in Sprague-Dawley rat assessed as parent drug level at 100 mg/kg, iv. Format: ADME, organism-based. On the set-up: dose 100 mg/kg, route intravenous. The note with it: in vivo. Summed up:
as §3

Data set [23] has as its system Rattus norvegicus. Kind of data set: Cmax in Sprague-Dawley rat assessed as parent drug level at 100 mg/kg, iv. The format is ADME, organism-based. On the set-up: dose 100 mg/kg, route intravenous. Particulars: in vivo. Summed up: as §3
The mark [24] stands for this setting: Staphylococcus aureus, read-out: MIC.

`C=C[C@]1(C)C[C@@H](OC(=O)NC(=O)c2ccc(O)cc2)[C@]2(C)[C@H](C)CC[C@]3(CCC(=O)[C@@H]32)[C@@H](C)[C@@H]1O`: the MIC in data set [1] (setting [24]) stood at 0.125 µg/mL (≈ 0.258 µM); in data set [2], 0.125 µg/mL (≈ 0.258 µM); in data set [3], 0.0625 µg/mL (≈ 0.129 µM); in [4], 0.125 µg/mL (≈ 0.258 µM); in data set [5], 0.25 µg/mL (≈ 0.517 µM).
Regarding `C=C[C@]1(C)C[C@@H](OC(=O)NC(=O)c2ccc(OC)cc2)[C@]2(C)[C@H](C)CC[C@]3(CCC(=O)[C@@H]32)[C@@H](C)[C@@H]1OP(=O)([O-])[O-].[Na+].[Na+]`, in data set [6], the concentration in solution (solubility) was 57.6 mg/mL. For the same compound, the remaining at 8 h, 10 mg/ml in data set [7] was 100%. Besides, the remaining at 336 h, 10 mg/ml in data set [8] was found to be 99.8%.
Consider `C=C[C@]1(C)C[C@@H](OC(=O)NC(=O)c2ccc(OC)cc2)[C@]2(C)[C@H](C)CC[C@]3(CCC(=O)[C@@H]32)[C@@H](C)[C@@H]1O`, for which the minimal inhibitory concentration (MIC) in data set [1] (setting [24]) amounted to 0.0625 µg/mL (≈ 0.126 µM); in [2], 0.0625 µg/mL (≈ 0.126 µM); in [3], 0.0625 µg/mL (≈ 0.126 µM); in data set [4], 0.0625 µg/mL (≈ 0.126 µM); in data set [5], 0.125 µg/mL (≈ 0.251 µM).
In the case of `CC(=O)NC[C@H]1CN(c2ccc(N3CCOCC3)c(F)c2)C(=O)O1` [LINEZOLID], the minimum inhibitory concentration (MIC) worked out at 0.5 µg/mL (≈ 1.48 µM) in data set [1], 1 µg/mL (≈ 2.96 µM) in data set [2], 0.5 µg/mL (≈ 1.48 µM) in data set [3] and 1 µg/mL (≈ 2.96 µM) in data set [4].
On to `CC[C@]1(C)C[C@@H](OC(=O)NC(=O)c2ccc(OP(=O)([O-])[O-])cc2)[C@]2(C)[C@H](C)CC[C@]3(CCC(=O)[C@@H]32)[C@@H](C)[C@@H]1O.[Na+].[Na+]`, for which the AUC came out at 32600 ng·h/mL in data set [9], 1290 ng·h/mL in data set [16] and 5040 ng·h/mL in data set [20]. The t1/2 in [10] turned out to be 37.8 min; in data set [17], 30.6 min; in data set [21], 45 min. In addition, the ED50 was 17.4 mg/kg in [11] and 20.9 mg/kg in data set [12]. The compound also registered an LD50 in data set [13] of 1010 mg/kg. The compound further came in with a solubility in [6] of 96.8 mg/mL. The remaining at 8 h, 10 mg/ml in data set [7] came to 100%. Moreover, the remaining at 336 h, 10 mg/ml in [8] was 99.6%. Besides, the Tmax in data set [14], in data set [18] and in data set [22] was 4.98 min throughout. For the same compound, the Cmax in data set [15] was found to be 3390 ng/mL; in data set [19], 11300 ng/mL; in data set [23], 67500 ng/mL.
For `CN[C@H](CC(C)C)C(=O)N[C@H]1C(=O)N[C@@H](CC(N)=O)C(=O)N[C@H]2C(=O)N[C@H]3C(=O)N[C@H](C(=O)N[C@H](C(=O)O)c4cc(O)cc(O)c4-c4cc3ccc4O)[C@H](O)c3ccc(c(Cl)c3)Oc3cc2cc(c3O[C@@H]2O[C@H](CO)[C@@H](O)[C@H](O)[C@H]2O[C@H]2C[C@](C)(N)[C@H](O)[C@H](C)O2)Oc2ccc(cc2Cl)[C@H]1O` [VANCOMYCIN], the 50% effective dose (ED50) in data set [11] is 13.5 mg/kg; in [12] it was 15.8 mg/kg.
For the compound `C=C[C@]1(C)C[C@@H](OC(=O)CS[C@@H]2C[C@H]3CC[C@@H](C2)N3C)[C@]2(C)[C@H](C)CC[C@]3(CCC(=O)[C@H]32)[C@@H](C)[C@@H]1O` [RETAPAMULIN], the MIC in data set [1] (setting [24]), in data set [2], in data set [3], in data set [4] and in [5] was 0.031 µg/mL (≈ 0.0599 µM) throughout.
`CC[C@]1(C)C[C@@H](OC(=O)NC(=O)c2ccc(O)cc2)[C@]2(C)[C@H](C)CC[C@]3(CCC(=O)[C@@H]32)[C@@H](C)[C@@H]1OP(=O)([O-])[O-].[Na+].[Na+]`: the concentration in solution in [6] (solubility) came to 52.3 mg/mL. Moreover, in data set [7], the remaining at 8 h, 10 mg/ml worked out at 100%. Besides, the remaining at 336 h, 10 mg/ml in data set [8] is 99.5%.
